Our source for the ID50 and EC50 values is ChEMBL document CHEMBL1133761, “Structure-activity relationships of (E)-5-(2-bromovinyl)uracil and related pyrimidine nucleosides as antiviral agents for herpes viruses” (J Med Chem, 2000).

The EC50 is the concentration giving half of the maximal effect. A lower EC50 goes with greater potency.

Experiment [1] deals with CCRF-CEM. Briefly: Dose that inhibited 50% cell growth of human T-lymphoid CEM cells compared with untreated control. The class given is functional. The essentials: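 CEM cells in log-phase growth were exposed to serial drug dilutions and kept for three generations, then counted by Coulter counter. ID50 is the dose giving 50% growth inhibition versus untreated control.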

In experiment [2] the test system is CCRF-CEM. Briefly: The mitochondrial toxicity was measured on human T-lymphoid CEM cells. The class given is functional. In outline:
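Human T-lymphoid CEM cells were incubated with drug at various concentrations, with medium and drug renewed on days 4 and 6, and harvested on day 8. DNA was extracted in TE (25 mM Tris pH 8.0, 1 mM EDTA), treated with RNase A and proteinase K, slot-blotted and probed with an mtDNA-specific probe.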

A further experiment relates to Human gammaherpesvirus 4. Briefly: Effective concentration to show 50% of activity was measured on Epstein Barr virus(EBV) cell culture. Type of experiment: functional, organism-based. In outline: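 EBV-producing H-1 cells were kept in RPMI 1640 with 10% FBS. Inhibition of viral growth was read as reduced viral DNA synthesis and expressed as EC50.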
The nature of experiment [3]: Effective concentration to show 50% of activity was measured on herpes simplex virus-2 333 strain cell culture. Type of experiment: functional, Human alphaherpesvirus 2. The essentials:
(§1)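 Plaque reduction assay in Vero cells kept in RPMI 1640 with 10% FBS. HSV-1 was KOS strain and HSV-2 was strain 333. EC50 is based on the reduction in plaques.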

The subject of experiment [4] is Human alphaherpesvirus 3. Briefly: Effective concentration to show 50% of activity was measured on varicella zoster virus(VZV) cell culture. The class given is functional, organism-based.
The nature of experiment [5]: Effective concentration to show 50% of activity was measured on herpes simplex virus-1 KOS strain cell culture. Type of experiment: functional, Human alphaherpesvirus 1. In outline: as §1
The nature of experiment [6]: The effective concentration to show 50% of activity was measured on herpes simplex virus-1 with strain KOS cell culture. The class given is functional, cell-based, Human alphaherpesvirus 1. The essentials: as §1
Experiment [7] has as its system Human alphaherpesvirus 3. Briefly: The effective concentration to show 50% of activity was measured on varicella zoster virus(VZV) cell culture. The class given is functional, organism-based. The essentials:
(§2)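 VZV Ellen strain was used. Antiviral effect was scored as inhibition of viral DNA synthesis and expressed as EC50.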

The subject of experiment [8] is Human alphaherpesvirus 3. Put plainly: The effective concentration to show 50% of activity was measured on varicella zoster virus(Ellen) cell culture. The class given is functional, organism-based. The essentials: as §2

Each structure is given as a SMILES string.

With `O=c1[nH]c(=O)n([C@@H]2CO[C@H](CO)O2)cc1/C=C/I`, the ID50 with CCRF-CEM [1] is above 100 µM; in the experiment on CCRF-CEM [2], above 200 µM. Besides, the EC50 in the experiment on Human gammaherpesvirus 4 (human gammaherpesvirus 4) was 3.91 µM; in [3], above 50 µM; in the experiment on Human alphaherpesvirus 3 [4] (Human alphaherpesvirus 3), 0.035 µM; in experiment [5] it was 33 µM.

For `Nc1nc(O)c2ncn(CCC(CO)CO)c2n1` [PENCICLOVIR], the ID50 in the experiment on CCRF-CEM [1] was above 100 µM; in the experiment with CCRF-CEM [2], above 200 µM. For the same compound, the EC50 in [6] was 18 µM; in the experiment on Human alphaherpesvirus 3 [7] it was 0.14 µM.

Turning to `O=c1[nH]c(=O)n([C@@H]2CO[C@H](CO)O2)cc1Br`, the figures for the ID50 in the experiment on CCRF-CEM [1] and in the experiment on CCRF-CEM [2] were above 100 µM and above 200 µM, respectively. Moreover, the EC50 in the experiment with Human gammaherpesvirus 4 (human gammaherpesvirus 4) was 0.19 µM; with Human alphaherpesvirus 3 [4] (Human alphaherpesvirus 3) it was above 30 µM.

Compound `O=c1[nH]c(=O)n([C@H]2O[C@@H](CO)[C@H](O)[C@H]2O)cc1/C=C/Br` (stereo in doubt) showed an ID50 with CCRF-CEM [2] above 200 µM. Besides, the figures for the EC50 with Human gammaherpesvirus 4 and in the experiment on Human alphaherpesvirus 3 [4] were 47 µM and 0.001 µM, respectively.

Regarding `O=c1[nH]c(=O)n([C@H]2O[C@@H](CO)[C@H](O)[C@@H]2F)cc1/C=C/Br`, in the experiment on CCRF-CEM [1], the ID50 is above 100 µM. Further, the 50% effective concentration (EC50) (in [3]; in the experiment on Human alphaherpesvirus 3 [4] (Human alphaherpesvirus 3); in experiment [5]) was above 50 µM in each case.

In the case of `O=c1[nH]c(=O)n([C@H]2CO[C@H](CO)O2)cc1/C=C/Br`, the ID50 was above 100 µM in the experiment with CCRF-CEM [1] and above 25 µM in the experiment with CCRF-CEM [2]. The EC50 with Human gammaherpesvirus 4 (human gammaherpesvirus 4) was above 50 µM; in experiment [3] it was above 50 µM; in the experiment on Human alphaherpesvirus 3 [4] (Human alphaherpesvirus 3), above 30 µM; in experiment [5], above 50 µM.

On to `O=c1[nH]c(=O)n([C@@H]2CO[C@H](CO)O2)cc1I`, for which the ID50 is above 100 µM in the experiment on CCRF-CEM [1] and above 200 µM with CCRF-CEM [2]. Besides, the EC50 came out at 0.033 µM in the experiment on Human gammaherpesvirus 4 (human gammaherpesvirus 4) and 17 µM in the experiment with Human alphaherpesvirus 3 [7].

On to `O=c1[nH]c(=O)n([C@@H]2CO[C@H](CO)O2)cc1/C=C/Cl`, for which the ID50 with CCRF-CEM [1] is above 100 µM; in the experiment on CCRF-CEM [2], above 200 µM. The EC50 was 0.49 µM with Human gammaherpesvirus 4 (human gammaherpesvirus 4), above 50 µM in experiment [3], 0.15 µM with Human alphaherpesvirus 3 [4] (Human alphaherpesvirus 3) and 18 µM in [5].

In the case of `O=c1[nH]c(=O)n([C@H]2CO[C@H](CO)O2)cc1/C=C/I`, the ID50 in the experiment with CCRF-CEM [1] is above 100 µM; with CCRF-CEM [2], above 25 µM. In addition, the EC50 in the experiment with Human gammaherpesvirus 4 (human gammaherpesvirus 4) is above 50 µM; in experiment [3], above 50 µM; in the experiment on Human alphaherpesvirus 3 [4] (Human alphaherpesvirus 3), above 30 µM; in [5] it was above 50 µM.

As to `O=c1[nH]c(=O)n([C@H]2CO[C@H](CO)O2)cc1/C=C/Cl`, the ID50 in the experiment with CCRF-CEM [1] was above 100 µM; in the experiment on CCRF-CEM [2], above 25 µM. Also, the concentration for a half-maximal effect (EC50) in the experiment on Human gammaherpesvirus 4 (human gammaherpesvirus 4) is above 50 µM; in [3], above 50 µM; in the experiment on Human alphaherpesvirus 3 [4] (Human alphaherpesvirus 3), above 30 µM; in experiment [5], above 50 µM.

In the case of `O=c1[nH]c(=O)n([C@H]2C[C@H](O)[C@@H](CO)O2)cc1/C=C/Br` [BRIVUDINE], the ID50 in the experiment with CCRF-CEM [1] and in the experiment with CCRF-CEM [2] was above 100 µM throughout. Further, the EC50 in the experiment on Human gammaherpesvirus 4 (human gammaherpesvirus 4) is above 50 µM; in experiment [3], above 50 µM; in the experiment on Human alphaherpesvirus 3 [8] it was above 50 µM; in the experiment with Human alphaherpesvirus 3 [4] (Human alphaherpesvirus 3) it was 0.05 µM; in experiment [5] it was above 50 µM.

Consider `Nc1nc2c(ncn2COCCO)c(=O)[nH]1` [ACYCLOVIR], for which the ID50 in the experiment with CCRF-CEM [1] is above 100 µM; with CCRF-CEM [2], above 200 µM. Besides, the EC50 was 19.7 µM with Human gammaherpesvirus 4 (human gammaherpesvirus 4) and 13.6 µM in experiment [5].

In the case of `O=c1[nH]c(=O)n([C@H]2O[C@@H](CO)[C@H](O)[C@H]2O)cc1/C=C/Br` (stereo in doubt; 4), the ID50 in the experiment on CCRF-CEM [1] was above 100 µM. The EC50 (in the experiment on Human gammaherpesvirus 4 (human gammaherpesvirus 4); in experiment [3]; with Human alphaherpesvirus 3 [4]; in [5]) was above 50 µM throughout.

In the experiment on CCRF-CEM [1], `O=c1[nH]c(=O)n(C2CS[C@@H](CO)O2)cc1/C=C/Br` (stereo partly drawn) gave an ID50 above 100 µM. Moreover, the EC50 in [3] and in experiment [5] was above 50 µM in each case.

Regarding `O=c1[nH]c(=O)n([C@@H]2CO[C@@H](CO)O2)cc1/C=C/Br`, in the experiment on CCRF-CEM [1], the ID50 is above 100 µM. For the same compound, the EC50 was above 50 µM with Human gammaherpesvirus 4 (human gammaherpesvirus 4), above 50 µM in experiment [3], above 30 µM with Human alphaherpesvirus 3 [4] (Human alphaherpesvirus 3) and above 50 µM in experiment [5].

In the experiment on CCRF-CEM [1], `O=c1[nH]c(=O)n([C@H]2O[C@@H](CO)[C@H](O)[C@H]2F)cc1/C=C/Br` yielded an ID50 above 100 µM. Moreover, the EC50 (in experiment [3]; in the experiment on Human alphaherpesvirus 3 [4] (Human alphaherpesvirus 3); in experiment [5]) was above 50 µM throughout.

Regarding `O=c1[nH]c(=O)n([C@@H]2CO[C@H](CO)O2)cc1/C=C/Br`, the ID50 in the experiment with CCRF-CEM [1] is above 100 µM; in the experiment with CCRF-CEM [2] it was above 200 µM. Moreover, the EC50 in the experiment with Human gammaherpesvirus 4 (human gammaherpesvirus 4) was 0.59 µM; in experiment [3] it was above 50 µM; in the experiment on Human alphaherpesvirus 3 [4] (Human alphaherpesvirus 3), 0.07 µM; in experiment [5], 36 µM.

`O=c1[nH]c(=O)n(C2CO[C@@H](CO)O2)cc1/C=C/Br` (stereo partly drawn) returned an ID50 in the experiment on CCRF-CEM [1] above 100 µM. The EC50 in the experiment with Human gammaherpesvirus 4 (human gammaherpesvirus 4) was above 50 µM; in [3] it was above 50 µM; with Human alphaherpesvirus 3 [4] (Human alphaherpesvirus 3), 26 µM; in experiment [5] it was above 50 µM.
